Screening results (PubChem BioAssay)
CaV13 ICDI inh = Disruptors of the CACNA1D IQ motif to Ca2+-dependent inactivation inhibitor domain association, primary screening, Förster resonance energy transfer in intact living …; HEK cells, CFP/YFP FRET ICDI-IQ, plate reader, 10 min; percent FRET-ratio fall versus neutral wells; AID 743397; inhibition, % at 12.3 µM; 0.098% of 340,000 active;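 active = mean replicate inhibition of at least 30% and at least 1% of replicates passing that level; inconclusive = only one of the two criteria is met; inactive = neither criterion is met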;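 note: 0% = median of the neutral control wells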
MLL AF4-AF9 inh = blocks AF4 peptide binding to human AF9; P42568; 0.47% of 350,000 active; inhibition, % at 10 µM; AlphaScreen, biotin-AF4 peptide binding to FLAG-AF9;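 active = every replicate reaching a set inhibition limit, whatever the replicate mean, cut at about 25% in these data; inconclusive = mean inhibition reaches that limit but some replicates miss it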;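 note: 0% = plate neutral control median and 100% = total signal loss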
SIRT5 inh = blocks human SIRT5 desuccinylation of peptide; inhibition, % at 15 µM; 1.1% of 330,000 active; Purified SirT5, succinyl-peptide AMC, trypsin-coupled fluorescence; AID 652115; Q9NXA8; in the data active = inhibition above about 15%; inconclusive = no clear call, values can overlap the other calls
Target sequence (Q9NXA8 whole entry, looked up): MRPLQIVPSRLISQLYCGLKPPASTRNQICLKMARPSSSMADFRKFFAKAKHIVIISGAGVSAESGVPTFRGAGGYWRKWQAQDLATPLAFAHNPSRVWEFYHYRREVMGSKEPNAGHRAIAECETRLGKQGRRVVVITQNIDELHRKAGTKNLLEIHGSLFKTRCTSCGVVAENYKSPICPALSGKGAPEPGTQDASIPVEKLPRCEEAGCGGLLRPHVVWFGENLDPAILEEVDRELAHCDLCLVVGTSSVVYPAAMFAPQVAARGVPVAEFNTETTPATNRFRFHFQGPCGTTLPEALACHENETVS
DENV2 CPE rescue = inhibitors of DENV2 cytopathic effect; DENV2-infected cells, cytopathic effect rescue, plate reader; CPE inhibition, % at 9.99 µM; 1.7% of 350,000 active; AID 651640; in the data active = CPE inhibition above about 20%, passing the limit was not always enough; inconclusive = no clear call, values can overlap the other calls; tested in BHK-21 cells;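 note: 0% = median of neutral control wells and 100% = median of positive control wells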
S100A4 MyoIIA = blocks human S100A4 binding to myosin IIA peptide | S100A4/TAMRA-MyoIIA peptide fluorescence polarization | AID 652163 | inhibition, % at 10.7 µM | P26447 | 0.14% of 360,000 active;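 active = mean inhibition of at least 70% across replicates, with every replicate also reaching that level; inconclusive = mean inhibition reaches 70% but some replicates fall short; inactive = mean inhibition below 70%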
Target sequence (P26447 whole entry, looked up): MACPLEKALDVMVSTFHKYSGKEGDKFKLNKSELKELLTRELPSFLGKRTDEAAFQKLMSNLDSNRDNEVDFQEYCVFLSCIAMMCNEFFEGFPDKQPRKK
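Material: human S100A4 monomer with TAMRA-labelled myosin IIA peptide; buffer or medium: HEPES pH 7.2 with CaCl2, KCl, NaCl, DTT, Triton; compound dosing: one concentration per compound; schedule: 5 min incubation before reading; benchmarks: neutral control DMSO, positive control TFP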
Starred values were filed as active, the others as inactive; ? = inconclusive; · = not tested or not shown; + = active, no number; ! = repeats disagree. Most compounds without a hit are left out; they make up all but 2.7% or so of the library.

SMILES	CaV13 ICDI inh	MLL AF4-AF9 inh	SIRT5 inh	DENV2 CPE rescue	S100A4 MyoIIA
CCC(=O)Nc1nnc(-c2ccc(Cl)s2)o1	6	-1	3	-2	2
COc1ccc(NC(=O)Nc2ccc3c(c2)C(=O)N([C@@H](C)CO)C[C@H](C)[C@@H](CN(C)C(=O)C2CCCCC2)OCCCC[C@H](C)O3)cc1	·	7	1	39*	-4
C[C@H](CO)N1C[C@H](C)[C@@H](CN(C)Cc2ccc(Cl)c(Cl)c2)OCCCC[C@H](C)Oc2ccc(N(C)C)cc2C1=O	·	43*	-2	30*	-7
CCOC(=O)Cc1nnc(NC(=O)CCc2ccccc2)s1	-7	-2	17*	5	2
COc1ccc(NC(=O)Nc2ccc3c(c2)C(=O)N([C@H](C)CO)C[C@H](C)[C@H](CN(C)C(=O)Nc2ccc(OC)cc2)OCCCC[C@H](C)O3)cc1	·	-11	7	9	-4
CCC(=O)N[C@H]1CC[C@H](CCNS(=O)(=O)c2ccc(Cl)cc2)O[C@H]1CO	·	0	-1	1	-5
CN[C@H]1C[C@H]2c3[nH]c4ccc(-c5cccc(C)c5)cc4c3CCN2C[C@H]1[C@H](C)O	-4	40*	-3	-1	-13
COC(CNC(=O)c1ccc2c(=O)n(Cc3ccc4c(c3)OCO4)c(=S)[nH]c2c1)OC	-4	-2	16*	-4	-2
Cc1ccc(S(=O)(=O)N(C)C[C@@H]2Oc3cc(C#Cc4ccncc4)ccc3S(=O)(=O)N([C@@H](C)CO)C[C@@H]2C)cc1	·	0	16*	3	-32
COCC(=O)Nc1ccc2c(c1)[C@H]1C[C@H](CC(=O)NC3CCCC3)O[C@@H](CO)[C@H]1O2	·	-1	1	4	-5
CO[C@@H](CN(C)Cc1nccs1)[C@H](C)CN([C@@H](C)CO)S(=O)(=O)c1ccc(C)cc1	·	-2	12	19	-2
C[C@H]1CN([C@@H](C)CO)C(=O)c2cccc(NS(=O)(=O)c3ccccc3)c2O[C@@H]1CN(C)Cc1ccc(Cl)c(Cl)c1	·	2	-3	85*	4
Cc1ccc(S(=O)(=O)N(C)C[C@H]2OCCCC[C@@H](C)Oc3ccc(NS(C)(=O)=O)cc3C(=O)N([C@@H](C)CO)C[C@H]2C)cc1	·	0	5	9	-1
O=C(NCc1ccccc1)[C@@H]1c2ccccc2C(=O)N(CC23CC4CC(CC(C4)C2)C3)[C@H]1c1ccc(CO)cc1	·	-1	12	10	-12
CCC(=O)N1CCCCN2[C@H](CO)[C@@H](c3ccc(-c4cccc(C#N)c4)cc3)[C@H]2C1	·	-4	11	4	12
C[C@@H]1CN([C@H](C)CO)C(=O)c2cc(N(C)C)ccc2O[C@@H](C)CCCCO[C@@H]1CN(C)C(=O)NC1CCCCC1	·	-3	7	?	104*
C[C@H]1CN([C@@H](C)CO)C(=O)c2c(c3ccccc3n2C)-c2ccccc2CO[C@H]1CN(C)Cc1ccccc1	·	4	19*	1	-27
CCCC#Cc1ccc([C@@H]2[C@H](CO)N3CCCCN(S(=O)(=O)CC)C[C@@H]23)cc1	·	4	-1	-9	-5
C[C@@H]1CCCCO[C@H](CN(C)C(=O)c2ccncc2)[C@H](C)CN([C@H](C)CO)C(=O)c2cc(NC(=O)CCC(F)(F)F)ccc2O1	·	·	·	74*	·
CCCC#Cc1ccc2c(c1)O[C@H](CN(C)C(=O)CC1CC1)[C@@H](C)CN([C@@H](C)CO)S2(=O)=O	·	6	4	-8	-5
Cc1noc(C)c1NC(=O)N(C)C[C@H]1Oc2c(NC(=O)NC3CCCCC3)cccc2C(=O)N([C@@H](C)CO)C[C@@H]1C	·	-1	-5	18	2
CCOC(=O)C[C@@H]1OC[C@H](CO)N1S(=O)(=O)c1ccc(C)cc1	-6	-7	0	-5	-40
O=C(O)C[C@H]1C[C@H]2c3cc(NC(=O)NC4CCCC4)ccc3O[C@H]2[C@H](CO)O1	·	-1	-1	36*	23
C[C@H]1CN([C@@H](C)CO)C(=O)Cc2cc(NS(=O)(=O)c3ccc(Cl)cc3)ccc2O[C@H]1CN(C)Cc1ccncc1	·	-2	-2	3	-18
COc1ccc(CNC(=O)CCS(=O)(=O)c2ccc3nc(C)sc3c2)cc1	-7	-18	-6	-6	-1
SMILES	CaV13 ICDI inh	MLL AF4-AF9 inh	SIRT5 inh	DENV2 CPE rescue	S100A4 MyoIIA
C[C@@H]1CN([C@@H](C)CO)C(=O)c2cc(C#C[C@@H](C)O)cnc2O[C@H]1CN(C)Cc1ccccn1	·	-2	1	2	8
O=C(CC1CC1)N1CC2(C1)[C@H](c1ccccc1)[C@@H](CO)N2S(=O)(=O)Cc1ccccc1	·	-4	5	-1	10
Cc1cccc(-c2ccc([C@@H]3[C@@H](CO)N4C(=O)CN(C(=O)c5cccnc5)C[C@H]34)cc2)c1	·	17	-6	21*	3
CCS(=O)(=O)N[C@@H]1CC[C@@H](CC(=O)Nc2ccc(-c3ccccc3)cc2)O[C@@H]1CO	·	-12	1	3	-2
COc1cccc(-c2ccc3c(c2)[C@H]2[C@H](CCN2C(=O)c2ccc4c(c2)OCO4)[C@H](CO)N3C)c1	·	-1	3	-28	98*
CCOC(=O)c1ccc2ncc(C(=O)OCC)c(Nc3ccc(N4CCOCC4)cc3)c2c1	-18	26*	2	5	-3
Nc1[nH]c(C(=O)c2ccc(Br)cc2)c(-c2ccc(Cl)cc2)c1C(=O)NCCc1c[nH]c2ccccc12	-16	·	-1	44*	-4
C[C@@H]1CN([C@H](C)CO)C(=O)CCCn2nncc2CO[C@H]1CN(C)S(=O)(=O)c1ccc(Cl)cc1	-2	-1	19*!	-2	-1
COc1ccc(S(=O)(=O)Nc2ccc3c(c2)CC(=O)N([C@H](C)CO)C[C@@H](C)[C@H](CN(C)CC2CCCCC2)O3)cc1	·	-1	13	0	0
OCCN1CCN(c2cc(-c3ccc4ccccc4c3)nc3ccnn23)CC1	-8	-2	-3	-12	15
FC(F)(F)c1cc(Cl)c2nc(-c3ccccc3)c(Cc3ccccc3)n2c1	-10	0	1	5	3
CCOC(=O)C1=CN(CC)S(=O)(=O)NC1c1cccc(OC)c1 (configuration not stated)	-5	-1	-4	24*	-7
CCN(CC)CCCN(C(=O)c1ccco1)c1nc(-c2ccc(Cl)cc2)cs1	-4	26*	-3	0	-7
CCOc1ccc(CNC(=O)CS(=O)(=O)Cc2nc(-c3ccc(OC)cc3)oc2C)cc1	-6	48*	-3	-2	-1
CCCC#Cc1ccc([C@@H]2[C@@H](CO)N3C(=O)CN(C(=O)Nc4ccccc4F)C[C@@H]23)cc1	·	-1	0	1	-12
Cc1noc(C)c1S(=O)(=O)Nc1ccc2c(c1)C(=O)N([C@@H](C)CO)C[C@H](C)[C@H](CN(C)Cc1ccc(C(=O)O)cc1)OCCCC[C@@H](C)O2	·	-11	0	50*	13
